Data set [1] in a line: Antioxidant activity assessed as inhibition of Fe2+-induced thiobarbituric acid reactive substance formation in phospholipids extracted from egg yolk by measuring malondialdehyde levels per mg of triglycerides at 100 uM after 1 hr by UV-Vis spectrophotometric method (reference value: 8.17 +/- 0.32 nmol). It counts as functional. The gist of the method:
(§1)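 Egg-yolk phospholipids (isopropanol/water extract, pellet resuspended; 1 mg/mL triglycerides) incubated with or without fresh FeSO4 100 μM plus compound in 0.05 M potassium phosphate pH 7.5, 37°C 1 h. Acetic acid (pH 3.4) and 0.6% TBA added, 97°C 1 h, n-butanol extraction, A532 against MDA standard. Reported as nmol MDA/mg triglycerides. Mean ± SEM, n=3 in duplicate.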

Data set [2] concerns the target Acetylcholinesterase (Electrophorus electricus, UniProt O42275). In words: Inhibition of electric eel AChE using acetylthiocholine iodide as substrate preincubated for 15 mins followed by substrate addition measured every 15 secs for 5 to 10 mins by Ellman's method.
A short description of data set [3]: Metal chelating activity assessed as compound-Fe2+ complex formation after 10 mins by UV-Vis spectrophotometer. It counts as physicochemical. The procedure, abridged:
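Fe2+ chelation by modified Minotti–Aust method. Compounds 5–100 μM with Fe2+ 120 μM (final), 37°C 10 min, then 1,10-phenanthroline (0.25% w/v) added and A510 read. Methanol serves as control, BHT as reference chelator. % chelation = (A control − A sample)/A control × 100; EC50 derived. Mean ± SEM, n=3 in duplicate.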

The nature of data set [4]: Antioxidant activity assessed as inhibition of Fe2+-induced thiobarbituric acid reactive substance formation in phospholipids extracted from egg yolk after 1 hr by UV-Vis spectrophotometric method. It counts as functional. The procedure, abridged: as §1

Sequence of Acetylcholinesterase (O42275 whole entry): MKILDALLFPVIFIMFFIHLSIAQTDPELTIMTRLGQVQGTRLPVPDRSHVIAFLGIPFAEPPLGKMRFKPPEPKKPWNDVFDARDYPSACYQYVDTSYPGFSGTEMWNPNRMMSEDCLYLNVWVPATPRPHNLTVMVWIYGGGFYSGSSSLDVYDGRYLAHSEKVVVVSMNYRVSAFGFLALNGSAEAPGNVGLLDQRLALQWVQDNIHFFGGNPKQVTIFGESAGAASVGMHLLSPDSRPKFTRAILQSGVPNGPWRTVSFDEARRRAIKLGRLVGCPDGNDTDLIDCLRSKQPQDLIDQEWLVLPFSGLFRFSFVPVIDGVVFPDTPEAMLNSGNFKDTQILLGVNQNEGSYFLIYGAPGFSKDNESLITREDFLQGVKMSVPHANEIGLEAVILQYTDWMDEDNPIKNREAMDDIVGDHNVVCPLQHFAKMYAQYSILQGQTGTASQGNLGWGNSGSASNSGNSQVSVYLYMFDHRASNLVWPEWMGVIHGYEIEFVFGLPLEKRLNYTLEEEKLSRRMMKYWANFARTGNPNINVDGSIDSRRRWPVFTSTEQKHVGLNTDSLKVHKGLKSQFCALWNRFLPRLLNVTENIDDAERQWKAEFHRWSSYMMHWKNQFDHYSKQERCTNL

As for `CCOC(=O)C1=C(C[Se]C(=O)c2ccc(C)cc2)NC(=O)NC1c1ccccc1` (stereo not given), the MDA level in data set [1] came out at 0.46 nmol. For the same compound, the IC50 in data set [2] was found to be 7.21 µM. In data set [3], the 50% effective concentration (EC50) is 10.5 µM. Further, in data set [4], the Activity result is “Dose-dependent effect”.
For `CCOC(=O)C1=C(C[Se]C(=O)c2ccc(C)cc2)N(C)C(=O)NC1c1cccc([N+](=O)[O-])c1` (stereo not given), the MDA level in data set [1] came to 2.29 nmol. The EC50 in data set [3] was 32.8 µM.
On to `CCOC(=O)C1=C(C[Se]C(C)=O)NC(=O)NC1c1ccccc1` (stereo not given), for which the MDA level in data set [1] is 5.1 nmol. In addition, the half-inhibitory concentration (IC50) in data set [2] was 14.2 µM. In addition, the EC50 in data set [3] worked out at 41.2 µM.
For `CCOC(=O)C1=C(C[Se]C(=O)c2ccc(C)cc2)NC(=O)NC1c1ccc(N(C)C)cc1` (stereo not given), the MDA level in data set [1] came out at 3.96 nmol. Moreover, the EC50 in data set [3] was determined as 29.6 µM.
The matching figures for `CCOC(=O)C1=C(C[Se]C(=O)c2ccc(C)cc2)NC(=O)NC1c1cccc([N+](=O)[O-])c1` (stereo not given): 1.51 nmol and 24.5 µM.
For `O=c1c2ccccc2[se]n1-c1ccccc1`, the MDA level in data set [1] amounted to 3.22 nmol.
With `CCOC(=O)C1=C(C[Se]C(=O)c2cccc(C(=O)[Se]CC3=C(C(=O)OCC)C(c4ccccc4)NC(=O)N3)c2)NC(=O)NC1c1ccccc1` (stereo not given), the MDA level in data set [1] was 3.99 nmol. This compound yielded an IC50 in data set [2] of 10.6 µM. The EC50 in data set [3] was found to be 29.9 µM.
In the case of `CCOC(=O)C1=C(C)NC(=O)NC1c1ccccc1` (stereo not given), the MDA level in data set [1] was determined as 3.03 nmol. For the same compound, the half-inhibitory concentration (IC50) in data set [2] stood at 9.23 µM. The EC50 in data set [3] amounted to 15.8 µM.
As to `CCOC(=O)C1=C(C[Se]C(=O)c2ccc(C)cc2)NC(=O)NC1c1ccc(OC)cc1` (stereo not given), the MDA level in data set [1] is 0.77 nmol. Moreover, in data set [3], the EC50 came to 22.4 µM. Also, the Activity result in data set [4] is “Dose-dependent effect”.
For `CCOC(=O)C1=C(C[Se]C(=O)c2ccc(C)cc2)NC(=O)NC1c1cccc2ccccc12` (stereo not given), in data set [1], the MDA level is 1.96 nmol. For the same compound, the EC50 in data set [3] turned out to be 35.5 µM.
Consider `c1ccc([Se][Se]c2ccccc2)cc1`, for which the MDA level in data set [1] turned out to be 2.41 nmol.
For the compound `CCOC(=O)C1=C(C[Se]C(=O)c2ccc(C)cc2)NC(=O)NC1c1ccc(C)cc1` (stereo not given), in data set [1], the MDA level worked out at 0.87 nmol. In addition, the half-maximal effective concentration (EC50) in data set [3] was determined as 21.2 µM. Also, in data set [4], the Activity result is “Dose-dependent effect”.
As to `Cc1cc(C(C)(C)C)c(O)c(C(C)(C)C)c1` [BUTYLATED HYDROXYTOLUENE], the EC50 in data set [3] amounted to 23.3 µM.
For `CCOC(=O)C1=C(CSC(=O)c2ccc(C)cc2)NC(=O)NC1c1ccccc1` (stereo not given), in data set [1], the MDA level is 3.14 nmol. This compound yielded an IC50 in data set [2] of 11.7 µM. In addition, in data set [3], the EC50 was 20.2 µM.
The matching figures for `Cc1ccc(C(=O)[Se]Cc2ccccc2)cc1`: 1.23 nmol, 12.9 µM and 22.4 µM.
As to `CCOC(=O)C1=C(C[Se]C(=O)c2ccc(C)cc2)NC(=O)NC1c1ccc(O)c(OC)c1` (stereo not given), the MDA level in data set [1] was 0.68 nmol. The compound further returned an IC50 in data set [2] of 13.6 µM. In data set [3], the half-maximal effective concentration (EC50) worked out at 8.1 µM. Besides, in data set [4], the Activity entry was “Dose-dependent effect”.

Values taken from ChEMBL document CHEMBL3860085, “Synthesis and evaluation of dihydropyrimidinone-derived selenoesters as multi-targeted directed compounds against Alzheimer's disease” (Bioorg Med Chem, 2016).
